# In ChEMBL document CHEMBL1641525, “Antiproliferative and apoptotic sesquiterpene lactones from Carpesium faberi” (Bioorg Med Chem Lett, 2011):
# The source made the active and inactive calls. No cut-off for these calls is given here.
# Experiments:
# MCF7 [1] = experiment: Cell cycle arrest in human MCF7 cells assessed as accumulation at G2/M phase at IC50 concentration after 24 hrs using propidium iodide staining by flow cytometry; type: functional, cell-based
# MCF7 [2] = experiment: Antiproliferative activity against human MCF7 cells after 48 hrs by MTT assay; type: functional, cell-based; details: MCF7, 48 h
# Outline: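 MCF-7 (ATCC) grown in DMEM + 10% heat-inactivated FBS, penicillin/streptomycin, 37 °C, 5% CO2. Exponential cells seeded 4.0×10^3/well; after 24 h treated with a range of concentrations for 48 h in the dark. Medium refreshed, then MTT (1 mg/mL) for 4 h; formazan dissolved in DMSO, OD 570 nm. 0.5% DMSO negative control. IC50 from log concentration–viability curves.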
# MCF7 [3] = experiment: Cell cycle arrest in human MCF7 cells assessed as accumulation at sub-G1 phase at IC50 concentration after 24 hrs using propidium iodide staining by flow cytometry; type: functional
Structure (SMILES),Activity (MCF7 [1]),IC50 (MCF7 [2]) [µg/mL],Activity (MCF7 [3]) [%]
C=C1C(=O)O[C@H]2C[C@@H](C)[C@@H]3CC[C@H](O)[C@@]3(C)C[C@H]12 [PSEUDOGUAIANOLIDE],Active,9.8,
C[C@@H]1C[C@@H]2OC(=O)[C@@H](C)[C@H]2C[C@]2(C)[C@@H](O[C@@H]3O[C@H](CO)[C@@H](O)[C@H](O)[C@H]3O)CC[C@@H]12,,> 50,
C=C1C(=O)O[C@H]2C[C@@](C)(O)C3=CC[C@](C)(O)[C@@H]3C[C@H]12 [GUAIANOLIDE],Active,31.7,> 5
C=C1C[C@H](O)C[C@]2(C)C[C@H]3OC(=O)[C@@H](C)[C@H]3C[C@@]12O,,> 50,
C=C1C(=O)O[C@@H]2C[C@](C)(O)C3=CC[C@](C)(O)[C@@H]3C[C@H]12,,38.8,
O=c1[nH]cc(F)c(=O)[nH]1 [FLUOROURACIL],,14.1,
C=C1C(=O)O[C@@H]2C[C@@]3(C)C[C@@H](O)CC(=C)[C@@H]3C[C@H]12 [IVALIN],,12.5,
C=C1C(=O)O[C@H]2C[C@@H](C)[C@@H]3CC[C@H](O)[C@@]3(C)[C@@H](O)[C@H]12 [CARABROLACTONE B],,10.7,
COc1cccc2c1C(=O)c1c(O)c3c(c(O)c1C2=O)C[C@@](O)(C(C)=O)C[C@@H]3O[C@H]1C[C@H](N)[C@H](O)[C@H](C)O1 [DAUNORUBICIN],,0.5,
C[C@@H]1C(=O)O[C@@H]2C[C@@]3(C)O[C@@H]3C[C@H](O)[C@@]3(C)O[C@@H]3C[C@H]12 [CARABROLACTONE A],,> 50,
C=C1C(=O)O[C@@H]2C[C@@H](C)[C@@H]3CCC(=O)[C@@]3(C)C[C@H]12,,3.9,
C/C(=C\CO)CCC[C@H](C)CCC[C@H](C)CCCC(C)C [TRANS-PHYTOL],,> 50,
C=C1C(=O)O[C@@H]2C[C@](C)(O)C3=CC[C@@](C)(O)[C@@H]3C[C@H]12,,26.5,
C/C(=C\CO)CC[C@@H]1[C@@]2(C)CCCC(C)(C)[C@@H]2CC[C@@]1(C)O,,18.6,
C=C1C(=O)O[C@H]2C=C(C)[C@@H]3CC[C@](C)(O)[C@@H]3C[C@H]12 [4-EPI-ISOINUVISCOLIDE],,16.3,
C=C1C(=O)O[C@@H]2C[C@]3(C)[C@@H](CC[C@H](C)OC(C)=O)[C@@H]3C[C@H]12,Active,9.4,> 5
C=C1C(=O)O[C@H]2C[C@](C)(O)C3=CC[C@](C)(O)[C@@H]3C[C@H]12,,31.9,
C=C1C(=O)O[C@@H]2C[C@@]3(C)CCCC(=C)[C@]3(O)C[C@H]12 [TELEKIN],Active,3,
C=C1C(=O)O[C@@H]2C[C@H](C)C(CCC(C)=O)=CC[C@H]12 [TOMENTOSIN],,> 50,
